The source made the active and inactive calls. The calls are words filed in the database; no cut-off is given here.

In data set [1] the target is T1, Platelet-derived growth factor receptor beta (Homo sapiens, UniProt P09619). The experiment in a line: Inhibition of PDGFRbeta in human MDA-MB-231 cells assessed as C-Raf Ser259 phosphorylation level at 2.5 uM incubated for 24 hrs in presence of PDGFRbeta siRNA by Western blot relative to untreated control. It counts as cell-based.
Data set [2] concerns MDA-MB-231. The experiment in a line: Induction of autophagy in human MDA-MB-231 cells assessed as change in Beclin-1 protein level at 2.5 uM incubated for 24 hrs by Western blot method relative to untreated control. The class given is functional. The essentials:
(§1)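 MDA-MB-231 cells were exposed for 24 h. Adherent and floating cells were pooled and lysed for 1 h at 4 °C in 50 mM Hepes pH 7.4 with 1% Triton X-100, orthovanadate, NaF, EDTA, PMSF, aprotinin and leupeptin. After 12,000 rpm clearing, equal protein was run on 10-15% SDS-PAGE and blotted to PVDF. Detection used HRP-ECL, with β-actin as loading control and densitometric quantification.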

Data set [3] has as its target T1, Platelet-derived growth factor receptor beta. The experiment in a line: Inhibition of PDGFRbeta in human MDA-MB-231 cells assessed as ULK Ser317 phosphorylation level at 2.5 uM incubated for 24 hrs by Western blot relative to untreated control. The class given is cell-based. The essentials:
(§2)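 Cells were treated 24 h at several concentrations. Pooled adherent and floating cells were lysed in Hepes 50 mM pH 7.4 / 1% Triton X-100 buffer with vanadate, NaF, EDTA, PMSF, aprotinin and leupeptin. Equal protein was run on 10-15% SDS-PAGE and blotted to PVDF. PDGFR-β-AKT-ULK1 pathway phospho-proteins were probed and detected by ECL, with β-actin as loading control.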

For data set [4] the target is unchanged. The experiment in a line: Inhibition of PDGFRbeta in human MDA-MB-231 cells assessed as mTOR Ser2448 phosphorylation level at 2.5 uM incubated for 24 hrs in presence of control siRNA by Western blot relative to untreated control. The class given is cell-based. The gist of the method:
(§3)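 Cells were transfected with control or PDGFR-β siRNA, then treated with 2.5 μM compound for 24 h. PDGFR-β-AKT-ULK1 pathway phospho-proteins were assessed by western blot: lysis in Hepes pH 7.4 / Triton buffer, 10-15% SDS-PAGE, PVDF, ECL detection, β-actin as loading control.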

The target is the same in data set [5]. The experiment in a line: Inhibition of PDGFRbeta in human MDA-MB-231 cells assessed as PDGFRbeta Tyr740 phosphorylation level at 10 uM incubated for 24 hrs by Western blot relative to untreated control. It counts as cell-based. The essentials:
as §2

The target is the same in data set [6]. The experiment in a line: Inhibition of PDGFRbeta in human MDA-MB-231 cells assessed as C-Raf Ser338 phosphorylation level at 10 uM incubated for 24 hrs in presence of PDGFRbeta siRNA by Western blot relative to untreated control. The class given is cell-based.
In data set [7] the test system is MDA-MB-231. The experiment in a line: Activation of ERK in human MDA-MB-231 cells assessed as ERK Thr202/Tyr204 phosphorylation level at 2.5 to 10 uM incubated for 24 hrs by immunocytochemistry. It counts as cell-based. The gist of the method: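 MDA-MB-231 cells (ATCC; DMEM, 10% FBS, 5% CO2) were treated, blocked in PBS with 1.5% goat serum, then given p-ERK antibody (1:200 in PBS with 1% BSA) overnight at 4 °C. TRITC-labelled secondary antibody followed for 1 h at room temperature. Nuclear fluorescence was read by microscopy.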

For data set [8], the system named is MDA-MB-231. The experiment in a line: Effect on total ERK1/2 protein level in human MDA-MB-231 cells at 5 uM incubated for 24 hrs in presence of PDGFRbeta siRNA by Western blot relative to untreated control. The note with it: mda-mb-231, 24 h. It counts as cell-based.
Data set [9] concerns MDA-MB-231. The experiment in a line: Induction of autophagy in human MDA-MB-231 cells assessed as change in Beclin-1 protein level at 5 uM incubated for 24 hrs by Western blot method relative to untreated control. The class given is functional. The essentials:
(§4)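 MDA-MB-231 cells (ATCC; DMEM, 10% FBS, 5% CO2) were treated 24 h over a concentration series. Adherent and floating cells were pooled and lysed 1 h at 4 °C (50 mM Hepes pH 7.4, 1% Triton X-100, phosphatase/protease inhibitors). Equal protein was run on 10-15% SDS-PAGE, transferred to PVDF, probed for Beclin-1, p62 and LC3 with HRP/ECL detection, and normalised to β-actin.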

Data set [10] addresses T1, Platelet-derived growth factor receptor beta. The experiment in a line: Inhibition of PDGFRbeta in human MDA-MB-231 cells assessed as ULK Ser317 phosphorylation level at 2.5 uM incubated for 24 hrs in presence of control siRNA by Western blot relative to untreated control. It counts as cell-based. The gist of the method: as §3
In data set [11] the target is T2, Dual specificity mitogen-activated protein kinase kinase; MEK1/2 (Homo sapiens) (UniProt P36507+Q02750). The experiment in a line: Inhibition of MEK1/2 in human MDA-MB-231 cells assessed as MEK1/2 Ser217/221 phosphorylation level at 5 uM incubated for 24 hrs in presence of PDGFRbeta siRNA by Western blot relative to untreated control. It counts as cell-based.
T2 sequence (P36507 whole entry, looked up): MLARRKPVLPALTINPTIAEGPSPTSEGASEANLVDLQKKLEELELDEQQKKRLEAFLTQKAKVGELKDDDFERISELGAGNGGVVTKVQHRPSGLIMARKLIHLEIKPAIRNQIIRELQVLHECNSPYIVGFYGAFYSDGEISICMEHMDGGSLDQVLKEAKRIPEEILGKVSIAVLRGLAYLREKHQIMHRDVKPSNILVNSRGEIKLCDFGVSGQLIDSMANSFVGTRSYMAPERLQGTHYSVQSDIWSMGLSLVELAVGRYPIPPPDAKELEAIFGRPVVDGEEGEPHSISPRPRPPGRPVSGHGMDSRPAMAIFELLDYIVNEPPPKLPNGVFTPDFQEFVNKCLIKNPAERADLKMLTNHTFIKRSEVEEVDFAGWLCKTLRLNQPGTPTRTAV
T2 sequence (Q02750 whole entry, looked up): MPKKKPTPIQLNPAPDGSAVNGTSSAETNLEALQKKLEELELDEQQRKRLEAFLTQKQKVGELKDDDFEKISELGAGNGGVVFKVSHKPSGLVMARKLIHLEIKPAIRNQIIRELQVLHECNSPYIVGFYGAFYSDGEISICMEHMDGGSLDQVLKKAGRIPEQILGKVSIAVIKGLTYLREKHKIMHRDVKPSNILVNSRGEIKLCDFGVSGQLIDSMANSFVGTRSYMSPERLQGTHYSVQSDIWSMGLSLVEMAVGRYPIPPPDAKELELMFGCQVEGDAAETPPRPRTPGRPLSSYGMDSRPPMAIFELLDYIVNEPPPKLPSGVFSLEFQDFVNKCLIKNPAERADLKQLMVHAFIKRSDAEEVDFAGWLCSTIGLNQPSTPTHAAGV
Data set [12] relates to MDA-MB-231. The experiment in a line: Induction of apoptosis in human MDA-MB-231 cells assessed as change in cleaved PARP protein level at 5 uM incubated for 24 hrs by Western blot method relative to untreated control. It counts as functional. The essentials: as §1
For data set [13], the system named is MDA-MB-231. The experiment in a line: Effect on total c-Raf protein level in human MDA-MB-231 cells at 5 uM incubated for 24 hrs in presence of PDGFRbeta siRNA by Western blot relative to untreated control. The class given is cell-based. The note with it: mda-mb-231, 24 h.
For data set [14], the system named is MDA-MB-231. The experiment in a line: Effect on total Akt protein level in human MDA-MB-231 cells at 10 uM incubated for 24 hrs by Western blot relative to untreated control. The class given is ADME, cell-based. Particulars: mda-mb-231, 24 h. The gist of the method:
as §1

Data set [15] deals with MDA-MB-231. The experiment in a line: Induction of autophagy in human MDA-MB-231 cells assessed as change in LC3-2 protein level at 2.5 uM incubated for 24 hrs by Western blot method relative to untreated control. The class given is functional. The essentials:
as §4

Data set [16] relates to MDA-MB-231. The experiment in a line: Effect on total MEK1/2 protein level in human MDA-MB-231 cells at 10 uM incubated for 24 hrs in presence of PDGFRbeta siRNA by Western blot relative to untreated control. The class given is cell-based. The note with it: mda-mb-231, 24 h.
In data set [17] the target is T2, Dual specificity mitogen-activated protein kinase kinase; MEK1/2 (Homo sapiens). The experiment in a line: Inhibition of MEK1/2 in human MDA-MB-231 cells assessed as MEK1/2 Ser217/221 phosphorylation level at 10 uM incubated for 24 hrs in presence of PDGFRbeta siRNA by Western blot relative to untreated control. It counts as cell-based.
In data set [18] the test system is MDA-MB-231. The experiment in a line: Induction of apoptosis in human MDA-MB-231 cells at 2.5 to 10 uM incubated for 24 hrs by Annexin V/propidium iodide staining based flow cytometry. The class given is functional, cell-based.
For data set [19], the system named is MDA-MB-231. The experiment in a line: Effect on total Akt protein level in human MDA-MB-231 cells at 2.5 uM incubated for 24 hrs in presence of PDGFRbeta siRNA by Western blot relative to untreated control. It counts as ADME, cell-based. Particulars: mda-mb-231, 24 h. The essentials:
as §1

Data set [20] has as its target T1, Platelet-derived growth factor receptor beta. The experiment in a line: Inhibition of PDGFRbeta in human MDA-MB-231 cells assessed as ULK Ser317 phosphorylation level at 2.5 uM incubated for 24 hrs in presence of PDGFRbeta siRNA by Western blot relative to untreated control. The class given is cell-based. The gist of the method: as §3

T1 sequence (P09619 whole entry): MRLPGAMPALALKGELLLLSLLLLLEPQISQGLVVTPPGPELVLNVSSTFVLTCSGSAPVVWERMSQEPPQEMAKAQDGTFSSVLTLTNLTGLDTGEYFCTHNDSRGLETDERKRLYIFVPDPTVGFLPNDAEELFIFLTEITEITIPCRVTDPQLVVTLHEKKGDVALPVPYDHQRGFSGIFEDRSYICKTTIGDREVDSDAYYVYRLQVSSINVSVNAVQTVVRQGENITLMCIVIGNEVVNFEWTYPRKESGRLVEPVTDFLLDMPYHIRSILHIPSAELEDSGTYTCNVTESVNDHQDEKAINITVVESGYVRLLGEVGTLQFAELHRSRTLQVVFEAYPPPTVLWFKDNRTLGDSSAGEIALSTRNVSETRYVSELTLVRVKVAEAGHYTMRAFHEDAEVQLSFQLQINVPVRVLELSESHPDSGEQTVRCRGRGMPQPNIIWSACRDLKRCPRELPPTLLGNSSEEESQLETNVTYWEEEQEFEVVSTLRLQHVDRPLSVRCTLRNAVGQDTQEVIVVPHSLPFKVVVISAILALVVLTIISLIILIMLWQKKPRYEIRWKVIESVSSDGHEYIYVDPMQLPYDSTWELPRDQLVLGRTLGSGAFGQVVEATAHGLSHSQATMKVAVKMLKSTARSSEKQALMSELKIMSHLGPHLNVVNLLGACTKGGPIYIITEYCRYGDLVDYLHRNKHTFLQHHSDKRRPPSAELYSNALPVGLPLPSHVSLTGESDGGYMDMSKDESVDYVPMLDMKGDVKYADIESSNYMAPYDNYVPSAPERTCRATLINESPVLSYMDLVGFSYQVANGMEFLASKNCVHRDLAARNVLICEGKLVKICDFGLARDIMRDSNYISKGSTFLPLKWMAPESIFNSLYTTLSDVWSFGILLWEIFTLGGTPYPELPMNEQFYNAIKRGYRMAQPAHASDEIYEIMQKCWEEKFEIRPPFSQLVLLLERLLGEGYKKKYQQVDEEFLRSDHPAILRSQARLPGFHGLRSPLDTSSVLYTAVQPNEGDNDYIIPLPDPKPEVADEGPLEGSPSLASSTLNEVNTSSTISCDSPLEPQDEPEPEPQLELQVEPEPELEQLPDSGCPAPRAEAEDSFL

For the compound `COc1cccc(Nc2cc(N3CCN(C(=O)Nc4ccc(C(F)(F)F)cc4)CC3)ncn2)c1`, the fold change (FC) came to 0.95 in data set [1]; 2.3 in the data set with MDA-MB-231 [2]; 1.5 in data set [3]; 0.26 in [4]; 0.61 in [5]; 0.66 in data set [6]. Further, the “fold change (FC)” value with MDA-MB-231 [8] is 2; with MDA-MB-231 [9] it was 2.8; in data set [10], 3.21; in data set [11] it was 1.05; in the data set with MDA-MB-231 [12], 0.85; with MDA-MB-231 [13] it was 0.82. In addition, the “fold change (FC)” value turned out to be 0.76 in the data set with MDA-MB-231 [14]; 2.5 in the data set with MDA-MB-231 [15]; 1.03 with MDA-MB-231 [16]; 1.01 in [17]; 0.63 with MDA-MB-231 [19]; 3.46 in [20]. Further, the result with MDA-MB-231 [7] and in the data set with MDA-MB-231 [18] was Active.

For the origin of these results see ChEMBL document CHEMBL4130442, “Design, synthesis and structure-activity relationship studies of a focused library of pyrimidine moiety with anti-proliferative and anti-metastasis activities in triple negative breast cancer” (Eur J Med Chem, 2017).
